Data as given in paper PMC10374283 (Journal of medicinal chemistry, 2023).
Entries after “also recorded” stand apart in the source; their conditions may differ.

Tests used:
SARS-CoV-2 Nsp14 [1] = biological target: T1, SARS-CoV-2 Nsp14 (Severe acute respiratory syndrome coronavirus 2, UniProt P0DTD1); experiment: biochemical; format: biochemical
[2] = Colloidal aggregation by dynamic light scattering; format: physicochemical; details: for colloid-like particle formation by DLS: 50 mM KPi pH 7.0, 1% DMSO; for CAC relative to Nsp14 IC50: DLS CAC divided by Nsp14 IC50
[3] = test system: malate dehydrogenase (MDH); experiment: Aggregation counter-screen, malate dehydrogenase inhibition; format: biochemical; details: for inhibition of MDH: absence of detergent; for inhibition of MDH with detergent: with 0.01% Triton X-100
SARS-CoV-2 Nsp14 [4] = biological target: T1, SARS-CoV-2 Nsp14; experiment: Mechanism of action: IC50 at varying SAM and RNA concentrations; format: biochemical; details: varying SAM or RNA concentration
AmpC β-lactamase (AmpC) = AmpC β-lactamase (AmpC) (Escherichia coli, UniProt P00811); format: biochemical; details: for inhibition of AmpC: absence of detergent; for inhibition of AmpC with detergent: with 0.01% Triton X-100
Chain of AmpC β-lactamase (AmpC) (P00811 20-377): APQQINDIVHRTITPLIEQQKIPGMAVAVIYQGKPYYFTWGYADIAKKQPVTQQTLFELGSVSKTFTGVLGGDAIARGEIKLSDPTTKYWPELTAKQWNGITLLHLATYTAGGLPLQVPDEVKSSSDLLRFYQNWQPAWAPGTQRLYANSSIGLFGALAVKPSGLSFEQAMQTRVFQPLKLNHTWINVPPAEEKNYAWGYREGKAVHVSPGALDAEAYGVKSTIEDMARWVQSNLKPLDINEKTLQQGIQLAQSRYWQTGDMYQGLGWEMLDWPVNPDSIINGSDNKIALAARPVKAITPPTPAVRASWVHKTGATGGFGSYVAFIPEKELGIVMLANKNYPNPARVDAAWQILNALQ

SARS-CoV-2 = experiment: Antiviral activity versus cell toxicity; format: cell-based
SARS-CoV-2 Nsp14 [5] = biological target: T1, SARS-CoV-2 Nsp14; format: biochemical; details: preincubated at 10-fold IC50 for 1 h, diluted 100-fold
[6] = test system: panel of 30 human SAM-dependent MTases; experiment: Selectivity panel of 30 human SAM-dependent protein and RNA MTases; format: biochemical; details: compounds at 10 μM, 30 human MTases
Nsp14 = Nsp14 (Severe acute respiratory syndrome coronavirus 2, UniProt P0DTD1); experiment: Assessment of covalent binding to Nsp14 by LC-MS; design: species or system SARS-CoV-2
In short: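 SARS-CoV-2 Nsp14 was E. coli-expressed with a His6-SUMO tag and purified after SUMO removal. Protein was incubated with a 20-fold molar excess of test compound for 2 h at room temperature (20 °C), then diluted in 0.1% formic acid. Separation used HPLC with a 5–95% acetonitrile/water gradient, followed by ESI time-of-flight mass spectrometry.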

MDH or AmpC = experiment: Aggregation counter-screen, enzyme not specified per compound; format: biochemical; details: for inhibition of MDH or AmpC: absence of detergent; for inhibition of MDH or AmpC with detergent: with 0.01% of detergent

Cn1c(=O)[nH]c2ncc(-c3cccc(C(=O)Nc4cccc(C#N)c4)c3)cc21 [‘9213, N-(3-Cyanophenyl)-3-(1-methyl-2-oxo-2,3-dihydro-1H-imidazo-[4,5-b]pyridin-6-yl)benzamide]
enzyme inhibition at 30 and 50 μM (SARS-CoV-2 Nsp14 [1]; tested at 30 and 50 μM): more than 50%
colloid-like particle formation by DLS [2]: did form colloid-like particles by DLS

CC(C)SCn1cnc2cnn(C)c2c1=O [‘5604, 6-((Isopropylthio)methyl)-1-methyl-1H-pyrazolo[4,3-d]-pyrimidin-7(6H)-One]
colloid-like particle formation by DLS [2]: CACs at relevant concentrations
inhibition of MDH [3]: inhibited MDH

Oc1ccccc1-c1ncnc2[nH]ccc12 [‘0683, 2-(7H-Pyrrolo[2,3-d]pyrimidin-4-yl)phenolv]
ligand efficiency (LE) (SARS-CoV-2 Nsp14 [1]; from Nsp14 IC50): 0.42 kcal/heavy atom
pattern of inhibition versus SAM and RNA (SARS-CoV-2 Nsp14 [4]): competitive and presumably reversible inhibitor of both SAM and RNA binding
inhibition of MDH [3]: both MDH and AmpC
inhibition of AmpC (AmpC β-lactamase (AmpC)): both MDH and AmpC
antiviral activity versus cell toxicity (SARS-CoV-2): for none of them could we distinguish anti-viral activity from cell toxicity

C=C(Cl)COC(=O)c1cnc2[nH]ccc2c1 [‘0741, 2-Chloroallyl 1H-pyrrolo[2,3-b]pyridine-5-carboxylate]
inhibition of MDH [3]: inhibited MDH
inhibition of MDH with detergent [3]: this effect was smaller

Cc1cc(C(=O)Nc2cccc(N3CCNC3=O)c2C)sc1C=O [‘4975, 5-Formyl-4-methyl-N-(2-methyl-3-(2-oxoimidazolidin-1-yl)-phenyl)thiophene-2-carboxamide]
antiviral activity versus cell toxicity (SARS-CoV-2): for none of them could we distinguish anti-viral activity from cell toxicity

Cc1c(C(=O)/C=C/c2ccc(O)c([N+](=O)[O-])c2)c(C#N)c2n1CCC2 [‘4824, (E)-6-(3-(4-Hydroxy-3-nitrophenyl)acryloyl)-5-methyl-2,3-dihydro-1H-pyrrolizine-7-carbonitrile]
reversibility of Nsp14 inhibition by jump/rapid dilution (SARS-CoV-2 Nsp14 [5]): inhibition by ‘4824 is not due to the nitrile electrophile
pattern of inhibition versus SAM and RNA (SARS-CoV-2 Nsp14 [4]): SAM- and RNA-competitive pattern of inhibition
colloid-like particle formation by DLS [2]: did not form detectable particles by DLS
inhibition of MDH [3]: did inhibit the counter-screening enzymes MDH and AmpC at relevant concentrations
inhibition of MDH with detergent [3]: inhibition was largely or entirely eliminated
inhibition of AmpC (AmpC β-lactamase (AmpC)): did inhibit the counter-screening enzymes MDH and AmpC at relevant concentrations
inhibition of AmpC with detergent (AmpC β-lactamase (AmpC)): inhibition was largely or entirely eliminated
inhibition of panel enzymes (>50% criterion) [6]: no inhibition greater than 50% for any enzyme in the panel; also recorded: Nsp14-selective

N#Cc1ccc(NC(=O)c2cc(C=O)n3c2CCCC3)c2cc(O)ccc12 [‘1911, N-(4-Cyano-7-hydroxynaphthalen-1-yl)-3-formyl-5,6,7,8-tetra-hydroindolizine-1-carboxamide]
reversibility of Nsp14 inhibition by jump/rapid dilution (SARS-CoV-2 Nsp14 [5]): little residual inhibition when diluted below its IC50
covalent adduct formation with Nsp14 by mass spectrometry (Nsp14): did not increase the molecular mass of Nsp14
colloid-like particle formation by DLS [2]: did form colloid-like particles by DLS at a relevant concentration
inhibition of MDH [3]: did inhibit AmpC and MDH in the absence of Triton
inhibition of MDH with detergent [3]: this inhibition disappeared
inhibition of AmpC (AmpC β-lactamase (AmpC)): did inhibit AmpC and MDH in the absence of Triton
inhibition of AmpC with detergent (AmpC β-lactamase (AmpC)): this inhibition disappeared
inhibition of panel enzymes (>50% criterion) [6]: inhibiting only two histone MTases; also recorded: only hit two very closely related MTases
antiviral activity versus cell toxicity (SARS-CoV-2): for none of them could we distinguish anti-viral activity from cell toxicity

O=C(NC1CSC1)c1ncnn2cccc12 [‘5763, N-(Thietan-3-yl)pyrrolo[2,1-f][1,2,4]triazine-4-carboxamide]
colloid-like particle formation by DLS [2]: CACs at relevant concentrations

CN(C)c1cncc(NC(=O)c2ccc(C=O)cc2O)c1 [‘1889, N-(5-(Dimethylamino)pyridin-3-yl)-4-formyl-2-hydroxybenza-mide]
CAC relative to Nsp14 IC50 [2]: CAC five-fold higher than its Nsp14 IC50
inhibition of MDH [3]: did not inhibit either counter-screening enzyme under any measured condition
inhibition of AmpC (AmpC β-lactamase (AmpC)): did not inhibit either counter-screening enzyme under any measured condition

C=CC(=O)NC[C@H](OC)C(=O)N1CCC(C2C(=O)Nc3cc(Cl)ccc32)CC1 (stereo partly drawn) [acryl42_10, N-((2S)-3-(4-(6-Chloro-2-oxoindolin-3-yl)piperidin-1-yl)-2-methoxy-3-oxopropyl)acrylamide]
IC50 (SARS-CoV-2 Nsp14 [1]): 7 µM
fold more potent than acryl42 (SARS-CoV-2 Nsp14 [1]; relative to parent acryl42): 4.5 fold
antiviral activity versus cell toxicity (SARS-CoV-2): for none of them could we distinguish anti-viral activity from cell toxicity

Cn1ncc(N)c1-c1cc2ccccc2[nH]1 [‘6066, 5-(1H-Indol-2-yl)-1-methyl-1H-pyrazol-4-amine]
colloid-like particle formation by DLS [2]: CACs at relevant concentrations

C=CC(=O)N(C)c1ccc(C(=O)Nc2ccc(-c3cn4ccsc4n3)cc2)cc1 [acryl41]
covalent adduct formation with Nsp14 by mass spectrometry (Nsp14): did not form a measurable adduct by mass spectrometry

O=C(COC(=O)c1cc(-c2ccoc2)n[nH]1)Nc1ccc(Br)cc1 [‘1988, 2-((4-Bromophenyl)amino)-2-oxoethyl 3-(Furan-3-yl)-1H-pyra-zole-5-carboxylate]
IC50 (SARS-CoV-2 Nsp14 [1]): 6 µM
reversibility of Nsp14 inhibition by jump/rapid dilution (SARS-CoV-2 Nsp14 [5]): noncovalent inhibitor
pattern of inhibition versus SAM and RNA (SARS-CoV-2 Nsp14 [4]): SAM- and RNA-competitive pattern of inhibition
colloid-like particle formation by DLS [2]: formed colloid-like particles by DLS
CAC relative to Nsp14 IC50 [2]: 10 fold
inhibition of MDH [3]: inhibition of MDH was in a relevant range
inhibition of MDH with detergent [3]: inhibition of both enzymes disappeared
inhibition of AmpC with detergent (AmpC β-lactamase (AmpC)): inhibition of both enzymes disappeared
inhibition of panel enzymes (>50% criterion) [6]: inhibiting nine enzymes more than 50%
antiviral activity versus cell toxicity (SARS-CoV-2): for none of them could we distinguish anti-viral activity from cell toxicity

CCC(=O)NCCC(=O)N1CCC(C2C(=O)Nc3cc(Cl)ccc32)CC1 (centres unmarked) [ZD160–68, N-(3-(4-(6-Chloro-2-oxoindolin-3-yl)piperidin-1-yl)-3-oxopropyl)-propionamide]
Nsp14 enzymatic inhibition (in words) (SARS-CoV-2 Nsp14 [1]): inactive; also recorded: no enzymatic inhibition

Cc1c(C(=O)/C=C/c2cc(Br)c(O)cc2F)c(C#N)c2n1CCC2 [‘6953, (E)-6-(3-(5-Bromo-2-fluoro-4-hydroxyphenyl)acryloyl)-5-methyl-2,3-dihydro-1H-pyrrolizine-7-carbonitrile]
colloid-like particle formation by DLS [2]: did form colloid-like particles by DLS
inhibition of MDH or AmpC (MDH or AmpC): inhibited MDH or AmpC at relevant concentrations
inhibition of MDH or AmpC with detergent (MDH or AmpC): inhibition was largely eliminated

N#Cc1c(C(=O)NCc2ccc(O)c([N+](=O)[O-])c2)[nH]c2ccccc12 [‘6943, 3-Cyano-N-(4-hydroxy-3-nitrobenzyl)-1H-indole-2-carboxamide]
colloid-like particle formation by DLS [2]: did form colloid-like particles by DLS
inhibition of MDH or AmpC (MDH or AmpC): inhibited MDH or AmpC at relevant concentrations
inhibition of MDH or AmpC with detergent (MDH or AmpC): inhibition was largely eliminated

Cc1nc2ncc(-c3c[nH]nn3)cc2[nH]1 [‘0222, 2-Methyl-6-(1H-1,2,3-triazol-4-yl)-1H-imidazo[4,5-b]pyridine]
colloid-like particle formation by DLS [2]: CACs at relevant concentrations

Cn1c(C(=O)NCc2ccc(O)c([N+](=O)[O-])c2)c(Br)c2ccccc21 [‘6947, 3-Bromo-N-(4-hydroxy-3-nitrobenzyl)-1-methyl-1H-indole-2-carboxamide]
colloid-like particle formation by DLS [2]: did form colloid-like particles by DLS
inhibition of MDH or AmpC (MDH or AmpC): inhibited MDH or AmpC at relevant concentrations
inhibition of MDH or AmpC with detergent (MDH or AmpC): inhibition was largely eliminated
